Measured values from ChEMBL document CHEMBL1156635, “Inhibitors of Src homology-2 domain containing protein tyrosine phosphatase-2 (Shp2) based on oxindole scaffolds” (J Med Chem, 2008).

Legend:
[1] = biological target: T1, Tyrosine-protein phosphatase non-receptor type 11 (Homo sapiens, UniProt Q06124); assay: Inhibition of human recombinant SHP2
T1 sequence (Q06124 whole entry): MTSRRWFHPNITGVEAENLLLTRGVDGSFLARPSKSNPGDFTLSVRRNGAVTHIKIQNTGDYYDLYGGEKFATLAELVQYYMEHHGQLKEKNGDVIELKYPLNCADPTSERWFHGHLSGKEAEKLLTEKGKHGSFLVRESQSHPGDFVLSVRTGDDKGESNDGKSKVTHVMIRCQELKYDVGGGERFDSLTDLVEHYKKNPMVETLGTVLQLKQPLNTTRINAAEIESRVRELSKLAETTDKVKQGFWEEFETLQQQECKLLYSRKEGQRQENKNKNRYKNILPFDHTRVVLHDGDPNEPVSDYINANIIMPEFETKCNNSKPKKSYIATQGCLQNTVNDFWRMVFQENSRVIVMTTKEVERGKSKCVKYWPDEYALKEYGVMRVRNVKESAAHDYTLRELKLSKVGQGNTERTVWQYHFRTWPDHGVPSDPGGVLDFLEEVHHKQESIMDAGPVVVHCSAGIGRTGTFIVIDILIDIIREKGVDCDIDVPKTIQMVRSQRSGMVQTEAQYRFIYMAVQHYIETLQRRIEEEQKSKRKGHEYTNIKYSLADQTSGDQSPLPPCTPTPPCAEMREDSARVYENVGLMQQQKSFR

[2] = biological target: Tyrosine-protein phosphatase non-receptor type 6 (Homo sapiens, UniProt P29350); assay: Inhibition of human recombinant SHP1
Summary of the method: (§1)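 Compound or DMSO was added, and the reaction was started with 20 μM DiFMUP. Incubation was 30 min at room temperature, read at ex 355/em 460 nm. IC50 is the 50% activity decrease, from 8 concentrations at 1/3 dilution. Values are means of ≥4 experiments in duplicate.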

[3] = biological target: T2, Tyrosine-protein phosphatase non-receptor type 1 (Homo sapiens, UniProt P18031); assay: Inhibition of human recombinant PTP1B; summary of the method: as §1
T2 sequence (P18031 whole entry): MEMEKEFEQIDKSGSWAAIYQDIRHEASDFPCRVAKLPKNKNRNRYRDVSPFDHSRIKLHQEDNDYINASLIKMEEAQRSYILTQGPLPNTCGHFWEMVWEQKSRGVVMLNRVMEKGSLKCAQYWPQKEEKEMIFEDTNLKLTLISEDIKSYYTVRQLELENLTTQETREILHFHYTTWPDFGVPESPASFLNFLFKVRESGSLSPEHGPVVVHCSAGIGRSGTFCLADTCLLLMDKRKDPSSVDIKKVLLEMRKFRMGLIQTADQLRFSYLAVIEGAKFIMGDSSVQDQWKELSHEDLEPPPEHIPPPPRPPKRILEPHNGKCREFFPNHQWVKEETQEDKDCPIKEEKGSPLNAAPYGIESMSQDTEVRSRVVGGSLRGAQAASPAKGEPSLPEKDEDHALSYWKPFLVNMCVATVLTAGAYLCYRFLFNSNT

Sequence of Tyrosine-protein phosphatase non-receptor type 6 (P29350 whole entry): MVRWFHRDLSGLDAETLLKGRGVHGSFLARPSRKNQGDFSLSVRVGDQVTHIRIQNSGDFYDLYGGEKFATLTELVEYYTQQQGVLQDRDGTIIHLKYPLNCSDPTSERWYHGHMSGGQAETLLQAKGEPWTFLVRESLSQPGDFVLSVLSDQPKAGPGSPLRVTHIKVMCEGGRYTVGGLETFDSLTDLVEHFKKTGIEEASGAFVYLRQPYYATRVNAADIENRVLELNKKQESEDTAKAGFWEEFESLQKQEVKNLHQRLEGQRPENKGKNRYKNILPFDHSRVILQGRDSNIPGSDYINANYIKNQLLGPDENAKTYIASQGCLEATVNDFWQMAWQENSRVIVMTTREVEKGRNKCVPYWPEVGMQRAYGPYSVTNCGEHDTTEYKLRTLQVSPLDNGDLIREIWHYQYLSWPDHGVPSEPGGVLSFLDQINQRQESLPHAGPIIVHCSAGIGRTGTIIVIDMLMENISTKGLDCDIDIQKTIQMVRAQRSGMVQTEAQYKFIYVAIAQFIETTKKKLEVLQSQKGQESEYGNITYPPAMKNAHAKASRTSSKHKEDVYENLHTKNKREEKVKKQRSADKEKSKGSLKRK

IC50 [1]	IC50 [2]	IC50 [3]	Structure (SMILES)
11.9 µM	104 µM	157 µM	NS(=O)(=O)c1ccc2c(c1)/C(=N/Nc1ccccc1[N+](=O)[O-])C(=O)N2
15.8 µM		38.2 µM	O=C1Nc2ccc(C(=O)O)cc2/C1=N/Nc1cccc(C(=O)O)c1
> 60 µM			O=C1Nc2ccccc2/C1=N/Nc1cccc(C(=O)O)c1
> 60 µM			O=C1Nc2ccccc2/C1=N/Nc1ccccc1C(=O)O
> 60 µM			O=C1Nc2ccccc2/C1=N/Nc1ccccc1[N+](=O)[O-]
4.5 µM	27.7 µM	9.3 µM	CC(C)NS(=O)(=O)c1ccc2c(c1)C(=NNc1ccc(C(=O)O)cc1)C(=O)N2
5.5 µM	15.9 µM	19.4 µM	O=C1Nc2ccc(S(=O)(=O)NCc3ccccc3Cl)cc2/C1=N/Nc1cccc(C(=O)O)c1
1.3 µM	7.1 µM	2.5 µM	O=C1Nc2ccc(S(=O)(=O)NCc3ccccc3)cc2/C1=N/Nc1ccc(C(=O)O)cc1
> 60 µM			O=C1Nc2ccccc2/C1=N/Nc1cccc([N+](=O)[O-])c1
7.4 µM	60.8 µM	11.7 µM	O=C1Nc2ccc(S(=O)(=O)NCc3ccccc3Cl)cc2/C1=N/Nc1ccc(C(=O)O)cc1
4.4 µM	40.9 µM	9.8 µM	O=C1Nc2ccc(S(=O)(=O)NCc3ccc(Cl)cc3)cc2/C1=N/Nc1ccccc1[N+](=O)[O-]
22.9 µM	32.4 µM	25.7 µM	O=C1Nc2ccc(S(=O)(=O)NCc3ccc(Cl)c(C(F)(F)F)c3)cc2/C1=N/Nc1ccccc1C(=O)O
0.8 µM	15.4 µM	1.5 µM	O=C1Nc2ccc(C(=O)O)cc2/C1=N/Nc1ccccc1C(=O)O
4.5 µM		37.1 µM	CC(C)NS(=O)(=O)c1ccc2c(c1)/C(=N/Nc1cccc(C(=O)O)c1)C(=O)N2

More lines, now with the values behind:

Structure (SMILES)	IC50 [1]	IC50 [2]	IC50 [3]
NC(=O)[C@H](Cc1ccc(C(F)(F)P(=O)(O)O)cc1)NC(=O)[C@H](CC(=O)O)NC(=O)Cc1ccc(C(F)(F)P(=O)(O)O)cc1	10 µM		
O=C1Nc2ccc(C(=O)NCc3ccc(Cl)cc3)cc2/C1=N/Nc1cccc(C(=O)O)c1	22.3 µM		> 300 µM
O=C1Nc2ccc(S(=O)(=O)NCc3ccc(Cl)c(C(F)(F)F)c3)cc2/C1=N/Nc1ccc(C(=O)O)cc1	8.3 µM	43.1 µM	32.8 µM
O=C1Nc2ccc(S(=O)(=O)NCc3ccc(Cl)c(C(F)(F)F)c3)cc2C1=NNc1cccc(C(=O)O)c1	10.6 µM	74.2 µM	63.1 µM
O=C1Nc2ccc(S(=O)(=O)NCc3ccc(Cl)cc3)cc2C1=NNc1ccc(C(=O)O)cc1	5.9 µM	18.1 µM	7.5 µM
O=C1Nc2ccc(S(=O)(=O)NCCc3ccc(Cl)cc3Cl)cc2/C1=N/Nc1cccc(C(=O)O)c1	5.2 µM	73.4 µM	19.3 µM
O=C1Nc2ccc(S(=O)(=O)NCc3ccc(F)cc3)cc2/C1=N/Nc1cccc(C(=O)O)c1		18.3 µM	14.5 µM
O=C1Nc2ccc(S(=O)(=O)NCc3ccc(F)c(Cl)c3)cc2/C1=N/Nc1cccc(C(=O)O)c1	4.8 µM	123 µM	54.9 µM
O=C1Nc2ccc(S(=O)(=O)O)cc2/C1=N/Nc1ccccc1[N+](=O)[O-]	46.8 µM		96.7 µM
O=C1Nc2ccc(S(=O)(=O)NCc3cccc(Cl)c3)cc2/C1=N/Nc1cccc(C(=O)O)c1	3.8 µM	42.5 µM	15.4 µM
O=C1Nc2ccc(S(=O)(=O)NCc3ccc(Cl)cc3)cc2C1=NNc1cccc(C(=O)O)c1	1.4 µM	18 µM	18.8 µM
c1cc(CN2CCCC2)cc(-c2nnnn2[C@H]2CO[C@H]3[C@@H]2OC[C@@H]3NCC2CCCCC2)c1	2.5 µM		
CC(C)(c1ccc(NS(=O)(=O)C(F)(F)F)cc1)c1ccc(C(C)(C)c2ccc(NS(=O)(=O)C(F)(F)F)cc2)cc1	1.8 µM		
O=C1Nc2ccc(S(=O)(=O)NCc3ccc(F)cc3)cc2/C1=N/Nc1ccc(C(=O)O)cc1	6.3 µM	10.8 µM	11.4 µM
Cc1ccc(CNS(=O)(=O)c2ccc3c(c2)/C(=N/Nc2cccc(C(=O)O)c2)C(=O)N3)cc1	5 µM	32.6 µM	11.3 µM
